This is a sample that favours compounds with a hit; in the whole collection about 2.3% have one here.
PP1 counter – PP1-alpha phosphatase inhibitors, primary screen, counter-screen for PP5 inhibitor project, biochemical, fluorescence, OMFP substrate, single point. Serine/threonine-protein phosphatase PP1-alpha catalytic subunit (Homo sapiens), P62136. purified PP1alpha. inhibition, % at 6.7 µM. 320,000 tested, 0.9% active. AID 2235, 2010;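 active = inhibition above the mean inhibition of all tested compounds plus 3 SD, computed separately for each screening campaign, cut at about 15% in these data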
PP5 inh – PP5 phosphatase inhibitors, primary screen, biochemical, fluorescence | inhibition, % at 6.7 µM | 320,000 tested, 0.18% active | AID 1987, 2009 | Serine/threonine-protein phosphatase 5 (Homo sapiens), P53041 | purified PP5c, OMFP substrate fluorescence;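 active = inhibition above the campaign's mean inhibition across all tested compounds plus 3 SD, cut at about 9.5% in these data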
Target sequence (P53041 whole entry, looked up): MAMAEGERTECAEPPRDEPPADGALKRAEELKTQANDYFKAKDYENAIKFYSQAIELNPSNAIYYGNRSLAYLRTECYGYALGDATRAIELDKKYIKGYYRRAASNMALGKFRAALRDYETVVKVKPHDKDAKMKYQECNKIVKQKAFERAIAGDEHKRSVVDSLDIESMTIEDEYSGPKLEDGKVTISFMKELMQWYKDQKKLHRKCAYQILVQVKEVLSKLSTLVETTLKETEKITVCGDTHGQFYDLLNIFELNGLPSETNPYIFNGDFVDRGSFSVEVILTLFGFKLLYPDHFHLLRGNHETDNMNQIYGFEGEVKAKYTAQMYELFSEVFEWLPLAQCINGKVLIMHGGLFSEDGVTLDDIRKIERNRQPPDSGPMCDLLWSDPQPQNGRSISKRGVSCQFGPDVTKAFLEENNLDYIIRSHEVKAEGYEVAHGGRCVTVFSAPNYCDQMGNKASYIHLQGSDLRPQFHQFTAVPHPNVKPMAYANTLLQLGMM
PREPL inh – PREPL enzyme inhibitors, primary screen, biochemical, fluorescence polarization; recombinant PREPL, fluorescence polarization activity-based probe; inhibition, % at 5.96 µM; 320,000 tested, 0.68% active; AID 2751, 2010; in the data active = inhibition above about 43%
Fh CTSL1 inh – Fasciola hepatica cathepsin L1 inhibitors, primary screen, counter-screen for PFM18AAP inhibitor project, biochemical, QFRET, fluorogenic peptide substrate. inhibition, % at 5.96 µM. 300,000 tested, 0.49% active. recombinant F. hepatica cathepsin L1, Z-Leu-Arg-MCA fluorescence. AID 1906, 2009;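 active = inhibition above the mean of all tested compounds plus 3 SD, set per screening campaign, cut at about 17% in these data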
UBC13 polyUb – UBC13 polyubiquitin chain formation inhibitors, primary screen, biochemical, TR-FRET, uHTS; Ubiquitin-conjugating enzyme E2 N (Homo sapiens), P61088; inhibition, % at 20 µM; 330,000 tested, 0.47% active; in the data active = inhibition above about 45%, passing the limit was not always enough
UCH37 inh – inhibitors of human UCH37 deubiquitinase, primary screen, biochemical, Ub-AMC cleavage, fluorescence; Ubiquitin carboxyl-terminal hydrolase isozyme L5 (Homo sapiens), Q9Y5K5; AID 588478, 2011; purified proteasome/UCH37; inhibition, % (test concentration not listed); 330,000 tested, 0.33% active;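 active = mean inhibition over replicate wells above about 20%, limit read from the data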
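Test system – human UCH37 enzyme supplied as purified proteasome complex · Incubation – 30 min preincubation with enzyme, 25 min cleavage at room temperature · Detection – AMC fluorescence from Ub-AMC cleavage, excitation 355 nm, emission 460 nm · Benchmarks – no-proteasome wells (full inhibition) and compound-free wells (no inhibition)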
Casp3 counter – CASP3 inhibitor validation, counterassay for project on UBE2N polyubiquitination blockers, biochemical, one dose. AID 488856, 2010. Recombinant caspase-3, Caspase-Glo 3/7 luminescence, 60 min. inhibition, % at 20 µM. shares compounds with UBC13 polyUb. 1,400 tested, 4% active;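 active = mean inhibition across replicates above about 26%, limit read from the data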
Target sequence (P42574 whole entry, looked up): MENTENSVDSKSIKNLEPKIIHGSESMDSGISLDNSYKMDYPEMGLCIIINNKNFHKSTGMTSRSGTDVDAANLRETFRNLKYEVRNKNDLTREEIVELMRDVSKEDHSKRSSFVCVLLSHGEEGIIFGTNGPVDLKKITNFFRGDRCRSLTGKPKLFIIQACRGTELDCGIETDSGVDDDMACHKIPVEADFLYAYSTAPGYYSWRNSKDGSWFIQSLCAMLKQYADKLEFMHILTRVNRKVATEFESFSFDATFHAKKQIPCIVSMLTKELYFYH
UBC13 confirm – UBC13 polyubiquitination inhibitors, single-point retest, confirmation, biochemical, TR-FRET, single concentration; shares compounds with UBC13 polyUb; inhibition, % at 10 µM; 1,400 tested, 68% active; AID 488859, 2010; in the data active = inhibition above about 45%
Each line names hits and unclear results; the compound was inactive in the other large screens (follow-up assays come after a bar, where shown).

COC(=O)C1=C(C)N(Cc2ccccc2)C(=NCCc2cccnc2)N[C@H]1c1ccc(Br)cc1	UBC13 polyUb 48 (no result: PP1 counter, PP5 inh, Fh CTSL1 inh) | Casp3 counter inactive | UBC13 confirm inactive
Cc1nc(C)c(-c2ccnc(/N=C/NO)n2)s1	none (no result: UCH37 inh)
O=C(c1ccccc1)N(NC(=O)C(O)(c1ccccc1)c1ccccc1)c1cccc(F)c1	none
CCN(CC)CCC(c1ccc(N(C)C)cc1)c1c(OC)cc(OC)c2c(-c3ccccc3)cc(=O)oc12 (stereo not drawn)	UBC13 polyUb 50 | Casp3 counter inactive | UBC13 confirm inactive
COc1ccc(C2NN=C(c3c[nH]c4ccccc34)C2O)cc1 (stereo not drawn)	none (no result: UCH37 inh)
Cc1onc(-c2ccccc2Cl)c1C(=O)NN=C(N)COc1ccc(Cl)cc1	none (no result: PP1 counter, PP5 inh, PREPL inh, Fh CTSL1 inh, UBC13 polyUb)
COc1cc(OC)c2c(-c3ccccc3)cc(=O)oc2c1C(CCN1CCCC1)c1ccc2c(c1)OCO2 (stereo not drawn)	UBC13 polyUb 52 | Casp3 counter inactive | UBC13 confirm inactive
CCCCCc1cc(=O)oc2c(C(CCN(CC)CC)c3cc(OC)c(OC)c(OC)c3)c(OC)cc(OC)c12 (stereo not drawn)	UBC13 polyUb 85 | Casp3 counter inactive | UBC13 confirm 73
COc1ccc(C(CCN2CCCC(C)C2)c2c(OC)cc(OC)c3c(-c4ccccc4)cc(=O)oc23)cc1 (stereo not drawn)	UBC13 polyUb 59 | Casp3 counter inactive | UBC13 confirm 45
O=C(NCC1CCN(Cc2cccc(Cl)c2)CC1)C1CCCN(c2ncnc3c2nc2n3CCCCC2)C1 (stereo not drawn)	UBC13 polyUb 93 | Casp3 counter inactive | UBC13 confirm 107
COc1cc(C(CCN2CCCC2)c2c(OC)cc(OC)c3c(-c4ccccc4)cc(=O)oc23)cc(OC)c1OC (stereo not drawn)	UBC13 polyUb 46 | Casp3 counter inactive | UBC13 confirm inactive
CCCCOC(=O)Cn1c(=O)n(CC(=O)OCCCC)c2ccccc21	none
COC(=O)C1=C(C)N(Cc2ccccc2)C(=NCc2ccccc2)N[C@H]1c1cccc(C(F)(F)F)c1	UBC13 polyUb 76 (no result: PP1 counter, PP5 inh, Fh CTSL1 inh, UCH37 inh) | Casp3 counter inactive | UBC13 confirm 82
CC1CCCC(C)N1CCCNC(=O)C1CCCN(c2ncnc3c2nc2n3CCCCC2)C1 (stereo not drawn)	UBC13 polyUb 56 | Casp3 counter inactive | UBC13 confirm 88
Cc1cccc(C=NNC(=O)NC2CCCCC2)c1	none (no result: PP1 counter, PP5 inh, PREPL inh, Fh CTSL1 inh, UBC13 polyUb)
CN1CCN(C(=O)C2CCN(c3ncnc4c3nc3n4CCCCC3)CC2)CC1	UBC13 polyUb 86 | Casp3 counter inactive | UBC13 confirm 101
COC(=O)[C@@]12CCCCN1[C@H](c1ccc(-c3cc(C(C)=O)cs3)c(OC)c1)[C@H]1C(=O)N(C)C(=O)[C@H]12	UBC13 polyUb 52 | Casp3 counter inactive | UBC13 confirm inactive
COC(=O)C1=C(C)N(Cc2ccccc2)C(=NCCc2ccccn2)N[C@H]1c1cccc(C(F)(F)F)c1	UBC13 polyUb 52 (no result: PP1 counter, PP5 inh, Fh CTSL1 inh) | Casp3 counter inactive | UBC13 confirm 58
COc1ccc(C(CCN2CCCC2)c2c(OC)cc(OC)c3c(-c4ccccc4)cc(=O)oc23)cc1 (stereo not drawn)	UBC13 polyUb 67 | Casp3 counter inactive | UBC13 confirm inactive
CCC(C)(C)NC(=O)CN(C(=O)c1snc(C(N)=O)c1N)c1ccc2c(c1)OCCO2	UBC13 polyUb 70 | Casp3 counter inactive | UBC13 confirm 59
Cc1nc(N)sc1C(=O)NN=Cc1ccccc1[N+](=O)[O-]	none (no result: PP1 counter, PP5 inh, PREPL inh, Fh CTSL1 inh, UBC13 polyUb)
O=C(NN=Cc1ccc(F)cc1)c1ccc(OCc2ccccc2)cc1	none (no result: PP1 counter, PP5 inh, PREPL inh, Fh CTSL1 inh, UBC13 polyUb)
O=C(COC(=O)c1c2c(nc3ccccc13)/C(=C\c1ccco1)CC2)NC1CCCC1	none (no result: PP1 counter, PP5 inh, PREPL inh, Fh CTSL1 inh, UBC13 polyUb)
COc1cc(C=NNC(=O)c2cccc(NC(=O)c3ccccc3)c2)ccc1O	none (no result: PP1 counter, PP5 inh, PREPL inh, Fh CTSL1 inh, UBC13 polyUb)
O=C(NCC1CCN(Cc2ccc(Cl)cc2)CC1)C1CCCN(c2ncnc3c2nc2n3CCCCC2)C1 (stereo not drawn)	UBC13 polyUb 78 | Casp3 counter inactive | UBC13 confirm 101
Cc1cc(NN=Cc2ccc(N(C)C)cc2)nc(NCc2ccccc2)n1	none (no result: PP1 counter, PP5 inh, PREPL inh, Fh CTSL1 inh, UBC13 polyUb)
O=C(NNc1c2ccccc2nc2ccccc12)c1ccc(O)cc1O	none
Cc1cc(SCC(=O)NC(=O)c2cccn2C)nc2ccccc12	UBC13 polyUb 56 | Casp3 counter inactive | UBC13 confirm 68
COc1cc2nc(Nc3ccc(F)cc3)nc(N)c2cc1OC	none
O=[N+]([O-])c1ccccc1/C=C/C=Nn1c(-c2ccccc2)n[nH]c1=S	none (no result: PP1 counter, PP5 inh, PREPL inh, Fh CTSL1 inh, UBC13 polyUb)
CCCc1nc2ccccc2c(=O)n1NC(=O)c1c(O)c2ccccc2n(C)c1=O	UBC13 polyUb 47 | Casp3 counter inactive | UBC13 confirm inactive
COc1cc(C(CCN2CCOCC2)c2c(OC)cc(OC)c3c(-c4ccccc4)cc(=O)oc23)cc(OC)c1OC (stereo not drawn)	none (no result: PP1 counter, PP5 inh, PREPL inh, Fh CTSL1 inh, UBC13 polyUb)
COc1cccc2c(=O)c3c([nH]c12)OC(C)(C)C3	none
CC(C)c1ccc(NC(=O)C2CCCCC2C(=O)O)cc1 (stereo not drawn)	none (no result: UCH37 inh)
O=C(NCC1CCN(Cc2ccc(F)cc2)CC1)C1CCCN(c2ncnc3c2nc2n3CCCCC2)C1 (stereo not drawn)	UBC13 polyUb 78 | Casp3 counter inactive | UBC13 confirm 95
CCN(CC(=O)Nc1c(F)cccc1F)C(=O)CCOc1ccccc1	UBC13 polyUb 55 | Casp3 counter inactive | UBC13 confirm inactive
CN(C)C(=NS(=O)(=O)c1ccc(F)cc1)c1ccccc1	none (no result: PP1 counter, PP5 inh, PREPL inh, Fh CTSL1 inh, UBC13 polyUb)
O=c1cc(-c2ccccc2Cl)oc2cccc(O)c12	none
CN(C)CCNc1ncnc2c1sc1nc(-c3ccccc3)c3c(c12)CCCC3	UBC13 polyUb 62 | Casp3 counter inactive | UBC13 confirm 103
O=C1c2cccc3c([N+](=O)[O-])ccc(c23)C(=O)N1O	none (no result: UCH37 inh)
O=C(NN=C/C(Br)=C/c1ccccc1)c1ccccc1F	none (no result: PP1 counter, PP5 inh, PREPL inh, Fh CTSL1 inh, UBC13 polyUb)
